Activity calls are given as the source filed them. The rule behind the calls is not given here.
System: not listed separately
Assay: Therapeutic index, ratio of TC50 for human A549 cells under dark to IC50 for human A549 cells irradiated with 1 J/cm2 of 650 nanometer laser light
Format: toxicity, cell-based
Details: read-out: TI
Outline: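 A549 cells (F-12K, 10% FBS, 37 °C, 5% CO2) seeded 24 h, then exposed to 0–10 photosensitizer for 24 h. Dark arm: MTT 48 h later. Light arm: 650 nm laser, 1 J/cm2 (25 mW/cm2, 40 s), then MTT. A570 viability relative to control, triplicate. Ratio = dark TC50 / irradiated IC50.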

Structure (SMILES) | selectivity ratio
CCCCCCOC(C)c1c(C)c2cc3nc(c4c5[nH]c(cc6nc(cc1[nH]2)C(C)=C6CC)c(C)c5C(=O)C4)[C@@H](CCC(=O)O)[C@@H]3C (some centres not stated) [HPPH] | 5.91

System: Mus musculus
Assay: Phototoxicity in ICR mouse assessed as change in auricles 0.45 mg/kg, iv in presence of 10 mW/cm2 light irradiation for 10 mins upto 7 days measured after 1day of light irradiation by H and E staining based microscopic analysis
Format: organism-based
Details: in vivo

Structure (SMILES) | Activity
CCCCCCOC(C)c1c(C)c2cc3nc(c4c5[nH]c(cc6nc(cc1[nH]2)C(C)=C6CC)c(C)c5C(=O)C4)[C@@H](CCC(=O)O)[C@@H]3C (some centres not stated) [HPPH] | Non-Toxic

System: Mus musculus
Assay: Phototoxicity in ICR mouse assessed as ear weight at 0.45 mg/kg, iv followed by 10 mW/cm2 light irradiation for 10 mins at 7 days after drug challenge measured after 1 day of light irradiation (13.2 +/- 1.6 mg)
Format: organism-based
Details: in vivo

Structure (SMILES) | Activity
CCCCCCOC(C)c1c(C)c2cc3nc(c4c5[nH]c(cc6nc(cc1[nH]2)C(C)=C6CC)c(C)c5C(=O)C4)[C@@H](CCC(=O)O)[C@@H]3C (some centres not stated) [HPPH] | 13.2 mg

System: Mus musculus
Assay: Phototoxicity in ICR mouse assessed as ear weight at 0.45 mg/kg, iv followed by 10 mW/cm2 light irradiation for 10 mins at 5 days after drug challenge measured after 1 day of light irradiation (reference value: 12.9 +/- 1.4 mg)
Format: organism-based
Details: in vivo

Structure (SMILES) | Activity
CCCCCCOC(C)c1c(C)c2cc3nc(c4c5[nH]c(cc6nc(cc1[nH]2)C(C)=C6CC)c(C)c5C(=O)C4)[C@@H](CCC(=O)O)[C@@H]3C (some centres not stated) [HPPH] | 13.1 mg

System: Mus musculus
Assay: Phototoxicity in ICR mouse assessed as ear weight at 0.45 mg/kg, iv followed by 10 mW/cm2 light irradiation for 10 mins at 3 days after drug challenge measured after 1 day of light irradiation (reference value: 12.8 +/- 1.5 mg)
Format: organism-based
Details: in vivo

Structure (SMILES) | Activity
CCCCCCOC(C)c1c(C)c2cc3nc(c4c5[nH]c(cc6nc(cc1[nH]2)C(C)=C6CC)c(C)c5C(=O)C4)[C@@H](CCC(=O)O)[C@@H]3C (some centres not stated) [HPPH] | 13.3 mg

System: Mus musculus
Assay: Phototoxicity in ICR mouse assessed as ear weight at 0.45 mg/kg, iv followed by 10 mW/cm2 light irradiation for 10 mins at 1 day after drug challenge measured after 1 day of light irradiation (reference value: 12.6 +/- 1.2 mg)
Format: organism-based
Details: in vivo

Structure (SMILES) | Activity
CCCCCCOC(C)c1c(C)c2cc3nc(c4c5[nH]c(cc6nc(cc1[nH]2)C(C)=C6CC)c(C)c5C(=O)C4)[C@@H](CCC(=O)O)[C@@H]3C (some centres not stated) [HPPH] | 12.8 mg

System: not listed separately
Assay: Emission property of a compound in DMSO assessed as red shift at 5 uM on excitation with light at 410 to 415 nm by 3D fluorescence spectra analysis
Format: physicochemical
Details: not given
Outline: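 Stock 1 mM in DMSO, measured at […] (so in the source); excitation scanned 350–640 nm, emission 600–750 nm, 1 nm steps, room temperature, quartz cuvettes; 3D fluorescence matrix spectra recorded.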

Activity | Structure (SMILES)
661 to 669 nm | CCCCCCOC(C)c1c(C)c2cc3nc(c4c5[nH]c(cc6nc(cc1[nH]2)C(C)=C6CC)c(C)c5C(=O)C4)[C@@H](CCC(=O)O)[C@@H]3C (some centres not stated) [HPPH]

System: not listed separately
Assay: Induction of ROS generation in DMF solution assessed as slope of the photodegradation rate of DPBF at 2 uM followed by irradiation measured every 10 secs by spectrophotometric analysis
Format: functional
Details: not given

Structure (SMILES) | K
CCCCCCOC(C)c1c(C)c2cc3nc(c4c5[nH]c(cc6nc(cc1[nH]2)C(C)=C6CC)c(C)c5C(=O)C4)[C@@H](CCC(=O)O)[C@@H]3C (some centres not stated) [HPPH] | 0.0357 s⁻¹

System: not listed separately
Assay: Dark toxicity in human A549 cells assessed as reduction in cell viability incubated under dark for 24 hrs measured after 48 hrs by MTT assay
Format: cell-based
Details: read-out: TC50
Outline: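 A549 cells seeded at 5×10^4 cells/100 µL per well for 24 h, treated in the dark with […] (so in the source) for 24 h; MTT added 4 h, absorbance 570 nm, 48 h later; viability as OD treated/OD control; triplicate, mean ± SD.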

Structure (SMILES) | CC50 at 24 h
CCCCCCOC(C)c1c(C)c2cc3nc(c4c5[nH]c(cc6nc(cc1[nH]2)C(C)=C6CC)c(C)c5C(=O)C4)[C@@H](CCC(=O)O)[C@@H]3C (some centres not stated) [HPPH] | 1950 nM

System: A549
Assay: Phototoxicity against human A549 cells assessed as reduction in cell proliferation irradiated with 1 J/cm2 of 650 nanometer laser light preincubated for 24 hrs measured after 48 hrs by MTT assay
Format: functional, cell-based
Details: A549, light or radiation study
Outline: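 A549 cells seeded 5×10^4 cells/100 µL per well, given […] for 24 h, then 650 nm semiconductor laser at 1 J/cm2 (25 mW/cm2, 40 s); MTT 4 h, absorbance 570 nm; viability vs control; triplicate, mean ± SD.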

Structure (SMILES) | IC50
CCCCCCOC(C)c1c(C)c2cc3nc(c4c5[nH]c(cc6nc(cc1[nH]2)C(C)=C6CC)c(C)c5C(=O)C4)[C@@H](CCC(=O)O)[C@@H]3C (some centres not stated) [HPPH] | 330 nM

System: A549
Assay: Photodynamic antitumor activity against human A549 cells xenografted in BALB/c nude mouse assessed as decrease in tumor weight at 0.3 mg/kg, iv followed by laser light irradiation at 120 J/cm2 measured after 14 days
Format: functional
Details: not given
Outline: (§1)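 Male BALB/c nude mice (5–6 weeks, 14–16 g) given 2×10^6 A549 cells s.c. in 0.2 mL PBS; at 6–7 mm tumors randomized into ten groups; drug via tail vein, 650 nm diode laser 120 J/cm2 at 180 mW/cm2 24 h later; caliper volume a×b²/2, followed 14 days.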

Structure (SMILES) | Activity
CCCCCCOC(C)c1c(C)c2cc3nc(c4c5[nH]c(cc6nc(cc1[nH]2)C(C)=C6CC)c(C)c5C(=O)C4)[C@@H](CCC(=O)O)[C@@H]3C (some centres not stated) [HPPH] | 0.0212 g

System: A549
Assay: Photodynamic antitumor activity against human A549 cells xenografted in BALB/c nude mouse assessed as increase in tumor tissue damage at 0.3 mg/kg, iv incubated for 24 hrs followed by laser light irradiation at 120 J/cm2 measured up to 14 days
Format: functional, organism-based
Details: not given
Outline: as §1

Structure (SMILES) | Activity
CCCCCCOC(C)c1c(C)c2cc3nc(c4c5[nH]c(cc6nc(cc1[nH]2)C(C)=C6CC)c(C)c5C(=O)C4)[C@@H](CCC(=O)O)[C@@H]3C (some centres not stated) [HPPH] | Active

System: A549
Assay: Photodynamic antitumor activity against human A549 cells xenografted in BALB/c nude mouse assessed as reduction in tumor volume at 0.3 mg/kg, iv incubated for 24 hrs followed by laser light irradiation at 120 J/cm2 measured up to 14 days
Format: functional, organism-based
Details: not given
Outline: as §1

Structure (SMILES) | Activity
CCCCCCOC(C)c1c(C)c2cc3nc(c4c5[nH]c(cc6nc(cc1[nH]2)C(C)=C6CC)c(C)c5C(=O)C4)[C@@H](CCC(=O)O)[C@@H]3C (some centres not stated) [HPPH] | Active

System: A549
Assay: Photodynamic antitumor activity against human A549 cells xenografted in BALB/c nude mouse assessed as survival time at 0.3 mg/kg, iv incubated for 24 hrs followed by laser light irradiation at 120 J/cm2 measured up to 70 days
Format: functional, organism-based
Details: not given
Outline: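 Nude mice bearing A549 xenografts, 0.3 mg/kg drug i.v. then 650 nm laser 120 J/cm2 at 180 mW/cm2 after 24 h; survival shown as Kaplan-Meier with log-rank test, n = 5.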

Structure (SMILES) | Activity
CCCCCCOC(C)c1c(C)c2cc3nc(c4c5[nH]c(cc6nc(cc1[nH]2)C(C)=C6CC)c(C)c5C(=O)C4)[C@@H](CCC(=O)O)[C@@H]3C (some centres not stated) [HPPH] | Active

System: Mus musculus
Assay: Phototoxicity in ICR mouse assessed as change in exposed neck skin 0.45 mg/kg, iv in presence of 10 mW/cm2 light irradiation for 10 mins upto 7 days measured after 1day of light irradiation by H and E staining based microscopic analysis
Format: organism-based
Details: in vivo

Structure (SMILES) | Activity
CCCCCCOC(C)c1c(C)c2cc3nc(c4c5[nH]c(cc6nc(cc1[nH]2)C(C)=C6CC)c(C)c5C(=O)C4)[C@@H](CCC(=O)O)[C@@H]3C (some centres not stated) [HPPH] | Non-Toxic

System: Mus musculus
Assay: Phototoxicity in ICR mouse assessed as change in skin of the backs 0.45 mg/kg, iv in presence of 10 mW/cm2 light irradiation for 10 mins upto 7 days measured after 1 day of light irradiation by H and E staining based microscopic analysis
Format: organism-based
Details: in vivo

Structure (SMILES) | Activity
CCCCCCOC(C)c1c(C)c2cc3nc(c4c5[nH]c(cc6nc(cc1[nH]2)C(C)=C6CC)c(C)c5C(=O)C4)[C@@H](CCC(=O)O)[C@@H]3C (some centres not stated) [HPPH] | Non-Toxic

System: Cavia porcellus
Assay: Phototoxicity in guinea pig assessed as change in left ear weight 4.5 mg/kg, iv followed by 10 mW/cm2 light irradiation for 10 mins measured after 1 day of light irradiation (reference value: 39.2 +/- 1.8 mg)
Format: organism-based
Details: in vivo

Structure (SMILES) | Activity
CCCCCCOC(C)c1c(C)c2cc3nc(c4c5[nH]c(cc6nc(cc1[nH]2)C(C)=C6CC)c(C)c5C(=O)C4)[C@@H](CCC(=O)O)[C@@H]3C (some centres not stated) [HPPH] | 42.6 mg

System: Cavia porcellus
Assay: Phototoxicity in guinea pig assessed as change in right ear weight 4.5 mg/kg, iv followed by 10 mW/cm2 light irradiation for 10 mins measured after 1 day of light irradiation (reference value: 40.4 +/- 2.4 mg)
Format: organism-based
Details: in vivo

Structure (SMILES) | Activity
CCCCCCOC(C)c1c(C)c2cc3nc(c4c5[nH]c(cc6nc(cc1[nH]2)C(C)=C6CC)c(C)c5C(=O)C4)[C@@H](CCC(=O)O)[C@@H]3C (some centres not stated) [HPPH] | 42.2 mg

System: Cavia porcellus
Assay: Phototoxicity in guinea pig assessed as change in back skin weight 4.5 mg/kg, iv followed by 10 mW/cm2 light irradiation for 10 mins measured after 1day of light irradiation (reference value: 72.4 +/- 3.1 mg)
Format: organism-based
Details: in vivo, 24 h

Structure (SMILES) | Activity
CCCCCCOC(C)c1c(C)c2cc3nc(c4c5[nH]c(cc6nc(cc1[nH]2)C(C)=C6CC)c(C)c5C(=O)C4)[C@@H](CCC(=O)O)[C@@H]3C (some centres not stated) [HPPH] | 74.1 mg

System: Cavia porcellus
Assay: Phototoxicity in guinea pig assessed as change in auricles of left ear at 4.5 mg/kg, iv in presence of 10 mW/cm2 light irradiation for 10 mins measured after 1day of light irradiation by H and E staining based microscopic analysis
Format: organism-based
Details: in vivo

Structure (SMILES) | Activity
CCCCCCOC(C)c1c(C)c2cc3nc(c4c5[nH]c(cc6nc(cc1[nH]2)C(C)=C6CC)c(C)c5C(=O)C4)[C@@H](CCC(=O)O)[C@@H]3C (some centres not stated) [HPPH] | Non-Toxic

System: Cavia porcellus
Assay: Phototoxicity in guinea pig assessed as change in back skin at 4.5 mg/kg, iv in presence of 10 mW/cm2 light irradiation for 10 mins measured after 1day of light irradiation by H and E staining based microscopic analysis
Format: organism-based
Details: in vivo

Structure (SMILES) | Activity
CCCCCCOC(C)c1c(C)c2cc3nc(c4c5[nH]c(cc6nc(cc1[nH]2)C(C)=C6CC)c(C)c5C(=O)C4)[C@@H](CCC(=O)O)[C@@H]3C (some centres not stated) [HPPH] | Non-Toxic

System: not listed separately
Assay: Induction of ROS generation in DMF solution assessed as ROS quantum yield at 2 uM followed by irradiation measured every 10 secs by spectrophotometric analysis
Format: functional
Details: not given

Structure (SMILES) | Ratio
CCCCCCOC(C)c1c(C)c2cc3nc(c4c5[nH]c(cc6nc(cc1[nH]2)C(C)=C6CC)c(C)c5C(=O)C4)[C@@H](CCC(=O)O)[C@@H]3C (some centres not stated) [HPPH] | 1.78

Source: ChEMBL document CHEMBL4376862, “Synthesis and evaluation of novel chlorophyll a derivatives as potent photosensitizers for photodynamic therapy” (Eur J Med Chem, 2020)
